TRPC6 act – activates the mouse TRPC6 cation channel | Q61143 | HEK293-TRPC6 membrane potential dye fluorescence; hits give high values | B-score at 10 µM | 310,000 tested, 0.13% active | AID 2550;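 active means B-score of the integrated fluorescence ratio above library mean plus 3 SD, and starting fluorescence ratio within library mean plus 5 SD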;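 further: higher score means more depolarization so channel activation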
TRPC4 inh – TRPC4 (mouse) channel inhibition. Q9QUQ5. HEK293 TRPC4beta/mu-opioid, DAMGO-evoked Fluo4 calcium flux; hits give low values. B-score at 10 µM. 300,000 tested, 0.39% active;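 active means B-score over 3 SD under the library average, no early fluorescence shift, positive overall ratio signal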
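Assay system – HEK293 line stably carrying TRPC4beta and mu-opioid receptor · Doses – single dose · Detection – Fluo4 calcium-dye fluorescence, kinetic read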
Kir21 inh – inhibitors of mouse Kir2.1 inward-rectifier potassium channel; HEK293-Kir2.1, FluxOR thallium flux fluorescence; hits give low values; B-score at 10 µM; 310,000 tested, 0.85% active;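 active means fluorescence ratio B-score at or below minus 3 SD of library scores, with starting-brightness B-score within 2 SD, cut at about -4.2 in these data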;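 further: channel flux triggered by added potassium and thallium sulfate stimulus; B-score of peak minus minimum fluorescence over baseline after thallium stimulus; more negative B-score means stronger Kir2.1 block with less thallium influx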
Target sequence (P35561 whole entry, looked up): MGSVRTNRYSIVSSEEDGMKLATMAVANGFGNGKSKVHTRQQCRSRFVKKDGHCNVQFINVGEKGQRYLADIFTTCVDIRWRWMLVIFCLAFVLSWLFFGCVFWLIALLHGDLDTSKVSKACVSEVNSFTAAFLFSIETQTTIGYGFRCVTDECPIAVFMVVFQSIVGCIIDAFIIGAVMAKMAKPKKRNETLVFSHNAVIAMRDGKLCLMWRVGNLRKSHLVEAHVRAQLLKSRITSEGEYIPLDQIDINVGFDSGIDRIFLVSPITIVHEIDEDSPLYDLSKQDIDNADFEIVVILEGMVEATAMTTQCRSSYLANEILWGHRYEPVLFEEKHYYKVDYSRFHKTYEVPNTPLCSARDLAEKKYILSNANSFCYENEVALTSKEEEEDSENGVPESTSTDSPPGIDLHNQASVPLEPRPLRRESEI
TRPC4 act – TRPC4 (mouse) channel activation; Q9QUQ5; HEK293 TRPC4beta/mu-opioid, Fluo4 calcium fluorescence; hits give high values; B-score at 10 µM; 310,000 tested, 0.49% active;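 active means B-score above 5 SD of library B-scores, and initial fluorescence ratio not above library mean plus 5 SD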;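 further: positive B-score marks a calcium rise read as TRPC4 activation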
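Incubation: 45 min room-temperature Fluo4 loading, 110 s read / System: HEK293 cells stably co-expressing mouse TRPC4beta and mu-opioid receptor / Signal: Fluo4 fluorescence, kinetic / Control set: buffer (low) and maximal DAMGO (high) / Measure: integrated baseline-normalised fluorescence ratio, converted to per-well B score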
TRPC6 inhibitor – mouse TRPC6 channel inhibition; AID 2553; Q61143; 310,000 tested, 1.1% active; HEK293-TRPC6, membrane potential dye, ACh-evoked depolarization; hits give low values; B-score at 10 µM;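 active means B-score under library mean minus 3 SD, initial fluorescence not abnormally high, positive integrated signal ratio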;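 further: B-score derived from integrated fluorescence ratio over the kinetic read; more negative B-score means stronger inhibition of depolarization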
TRPC4 potent – TRPC4 (mouse) allosteric potentiation | Q9QUQ5 | HEK293 TRPC4beta/mu-opioid, DAMGO EC20, Fluo-4 Ca2+ flux; hits give high values | B-score at 10 µM | 310,000 tested, 0.42% active;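 active means B-score of calcium response area above 5 SD of library B-scores, with initial fluorescence ratio within 5 SD of library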;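 further: B-score of integrated fluorescence ratio over time as area under calcium response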
TRPC4 sel inh 2 – second check of whether TRPC6 inhibitors also affect mouse TRPC4. shares compounds with TRPC6 inhibitor. HEK293 TRPC4/MOR, membrane potential dye fluorescence; channel activated by saturating DAMGO dose. inhibition, % at 10 µM. 920 tested, 42% active. AID 2776;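 active means compounds whose fluorescence signal differed from control wells by over 3 SD, either direction, in both duplicate plates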
TRPC4 spec – selectivity of TRPC6 inhibitors: effect on mouse TRPC4; activity change, negative = inhibition, % at 10 µM; 920 tested, 61% active; HEK293 TRPC4/mu-opioid, membrane potential fluorescence; shares compounds with TRPC6 inhibitor;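 active means rise or fall in signal beyond 3 SD of buffer-only wells in both replicate plates, either sign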;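 further: integrated kinetic ratio of fluorescence range over baseline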
HEK293 MPD ctr 2-1 – second counter-screen for TRPC6 inhibitors: parental HEK293 cells | 920 tested, 31% active | signal change vs control, % at 10 µM | parental HEK293 membrane potential dye fluorescence; maximal acetylcholine challenge after compound addition | shares compounds with TRPC6 inhibitor;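 active means membrane potential signal moving either way by over 3 SD of the maximum-effect control, in both duplicate plates, meaning non-specific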
HEK293 MPD ctr-1 – parental HEK293 nonspecific activity of TRPC6 inhibitors | shares compounds with TRPC6 inhibitor | parental HEK293 membrane potential dye fluorescence | membrane potential signal change, % at 10 µM | 920 tested, 60% active;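 active means membrane potential signal shifting up or down by more than 3 SD of buffer-only wells, on both duplicate plates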
HEK293 MPD ctr-2 – checks TRPC6 modulator effects in parental HEK293 cells; AID 488924; 2,400 tested, 51% active; shares compounds with TRPC6 inhibitor; membrane potential signal change, % at 10 µM; membrane potential dye fluorescence;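 active means membrane potential signal moves up or down beyond 5 SD from buffer-only wells, on both duplicate plates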
HEK293 MPD ctr 2-2 – parental HEK293 nonspecific activity of TRPC6 modulators, second screen | shares compounds with TRPC6 inhibitor | membrane potential dye fluorescence; after compound, maximal acetylcholine stimulation | inhibition, % at 10 µM | 2,400 tested, 14% active | AID 488926;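 active means membrane potential signal drops by more than 5 SD from the mean control signal, in both duplicate plates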;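 further: plate controls were acetylcholine ECmax control wells for no effect and buffer only wells for full effect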
TRPC4 ctr mod – mouse TRPC4 off-target activity of TRPC6 modulators; 2,400 tested, 69% active; AID 488927; percent change from control (negative = decrease, positive = increase), % at 10 µM; shares compounds with TRPC6 inhibitor; HEK293 TRPC4/mu-opioid, membrane potential fluorescence;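 active means membrane potential signal moved up or down beyond 5 SD of buffer control wells, in both duplicate plates, actives on both sides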;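 further: plate controls were assay buffer wells for no effect and DAMGO maximal-effect wells for full effect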
TRPC4 ctr inh 2 – second selectivity test of TRPC6 modulators against mouse TRPC4; shares compounds with TRPC6 inhibitor; HEK293 TRPC4/mu-opioid, membrane potential dye fluorescence; stimulated with maximal-effect DAMGO; inhibition, % at 10 µM; 2,400 tested, 55% active; AID 488928;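 active means drop in membrane potential signal beyond 5 SD of the control wells in both duplicate plates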;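 further: TRPC4 counter screen for TRPC6 hits run under conditions tuned for TRPC6 not TRPC4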
TRPC6 inh conf – mouse TRPC6 inhibitor confirmation; inhibition, % at 10 µM; HEK293-TRPC6, membrane potential dye, ACh-evoked depolarization; shares compounds with TRPC6 inhibitor; 3,300 tested, 43% active;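 active means fluorescence ratio falls more than 5 SD below the full-stimulation control mean, in both duplicate runs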;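 further: integrated fluorescence ratio of peak minus minimum over baseline after agonist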
TRPC6 act confirm – mouse TRPC6 activator confirmation. shares compounds with TRPC6 inhibitor. HEK293-TRPC6 membrane potential dye fluorescence, FDSS. activation, % at 10 µM. 2,800 tested, 11% active. AID 488961;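 active means ratio signal rise beyond 5 SD above unstimulated control wells' mean, seen in both duplicate runs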;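 further: plate controls were buffer EC0 wells for no effect and acetylcholine ECmax response for full effect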
Active calls of the source: *; i = inactive; x = not tested or not shown; + = active, no number. A selection: hits, their analogues and other compounds. The true share with any hit is near 3%.

SMILES	TRPC6 act	TRPC4 inh	Kir21 inh	TRPC4 act	TRPC6 inhibitor	TRPC4 potent	HEK293 MPD ctr-2	HEK293 MPD ctr 2-2	TRPC4 ctr mod	TRPC4 ctr inh 2	TRPC6 inh conf	TRPC6 act confirm	others
CC/C(=N\NC(=O)C(N)=O)c1ccccc1O	i	i	0.02	i	i	i	x	x	x	x	x	x
CN(C)CC[n+]1ccc(C(=O)c2ccccc2)cc1	i	i	0.22	i	i	i	x	x	x	x	x	x
COc1ccc(Br)c(C(=O)NCC2CCCCC2)c1	i	i	-0.27	i	-5.2*	i	i	i	44%*	54%*	i	x
CN(CCOC(=O)C1c2ccccc2Oc2ccccc21)C(C)(C)C	i	i	1.6	i	-10*	i	x	x	x	x	68%*	x	TRPC4 sel inh 2=i;TRPC4 spec=15%*;HEK293 MPD ctr 2-1=24%*;HEK293 MPD ctr-1=11%*
O=C(Nc1ccncc1)c1ccc(N2CCCC2=O)cc1	i	i	0.27	i	-7.1*	i	-238%*	i	-42%*	34%*	i	i
CN1CCc2c(sc3c2c(=O)n(-c2ccc(Cl)cc2)c2nncn32)C1	i	i	-0.52	i	-5.1*	i	-106%*	i	-21%*	i	i	i
COc1ccc(C(=O)NC(=S)N(CCC(C)C)c2c(N)n(Cc3ccccc3)c(=O)[nH]c2=O)cc1	i	i	-0.8	i	-5.5*	i	i	i	i	i	i	i
O=S(=O)(c1ccccc1)c1nc(NCc2cccnc2)sc1Cl	i	i	-2.3	i	i	i	x	x	x	x	x	x
Cc1cccc(CSC(Nc2ccc(F)cc2)=C(C#N)C#N)c1	i	i	-4.5*	i	-5.2*	i	124%*	i	20%*	48%*	56%*	i
O=C(/C=C/c1ccccc1O)c1ccco1	i	i	-3.5	i	i	i	x	x	x	x	x	x
CC1CCN(C(=O)c2ccc3c(c2NCCO)C(=O)c2ccccc2C3=O)CC1	i	i	1.6	i	-7.7*	i	-209%*	i	-35%*	76%*	51%*	i
O=[N+]([O-])c1ccc(OCc2n[nH]c(=S)n2-c2ccccc2)cc1	i	i	0.48	i	i	i	x	x	x	x	x	x
N#CC1=C(N)Oc2cc(N)ccc2C1c1ccc(F)cc1 (stereo not drawn)	i	i	2.3	i	i	i	x	x	x	x	x	x
COCCNC(=S)N(CCc1c(C)[nH]c2ccc(Cl)cc12)Cc1cccnc1	i	i	0.02	i	-7*	i	x	x	x	x	i	i	TRPC4 sel inh 2=i;TRPC4 spec=i;HEK293 MPD ctr 2-1=i;HEK293 MPD ctr-1=i
COc1ccc(/C=C2\SC(=Nc3ccccc3OC)NC2=O)cc1	i	i	0.81	i	i	i	x	x	x	x	x	x
CCN(CC)CCN1c2ccccc2Sc2ccccc21	i	-6*	-4.7*	i	-6.2*	i	92%*	i	49%*	64%*	55%*	x
CC1CCCN(C(=O)c2ccc3c(c2NCCO)C(=O)c2ccccc2C3=O)C1 (stereo not drawn)	i	i	-0.62	i	-5.9*	i	-235%*	i	-36%*	68%*	49%*	i
Cc1ccc(N2C=Nc3ccc(C)c4nc(C)cc2c34)cc1	i	i	0.43	i	-10*	i	-248%*	64%*	-52%*	74%*	60%*	i
CC1CCCCN1CC(=O)Nc1ccc(N2CCCCCC2)cc1 (stereo not drawn)	i	i	-0.22	i	-5.4*	i	i	i	-12%*	32%*	40%*	i
NS(=O)(=O)c1ccc(NC(=O)COC(=O)c2ccc([N+](=O)[O-])s2)cc1	i	i	0	i	i	i	x	x	x	x	x	x
CCC(C)(C)n1nnnc1C(c1ccc2ncccc2c1)N1CCCCCC1 (stereo not drawn)	i	i	-0.05	i	-5.1*	i	i	i	28%*	33%*	i	x
CCOc1cc(N2CCOCC2)c(OCC)cc1NC(=O)COC(=O)/C=C/c1ccc(OC(F)F)cc1	i	i	1.3	i	i	i	x	x	x	x	x	x
COc1cc(/C=C2/CCCC(C(=O)C(F)(F)F)=C2O)ccc1O	i	i	0.69	i	i	i	x	x	x	x	x	x
C/C(=N/NC(=O)c1cc(C)[nH]n1)c1ccncc1	i	i	-0.67	i	i	i	x	x	x	x	x	x
CC(=O)Oc1c(Cl)cc(N(C(C)=O)S(=O)(=O)c2ccccc2)c2ccccc12	i	i	1.1	i	i	i	x	x	x	x	x	x
COCCNCC(=O)N1c2ccccc2Sc2ccccc21	i	i	-0.05	i	i	i	x	x	x	x	x	x
Cc1cc(Cl)ccc1OCC(=O)Nc1cccnc1	i	i	0.05	i	i	i	x	x	x	x	x	x

Screening data deposited in PubChem BioAssay by Johns Hopkins Ion Channel Center.
